# Columns and labels:
# Format in all cases: functional, organism-based
# [1] = system: Meloidogyne incognita; test: Nematicidal activity against Meloidogyne incognita J2 (root-knot nematode) larvae immersed in compound solution for 24 hr assessed as reduction in larval motility
# Procedure, shortened: (§1)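 J2 hatched at 28 °C in modified Baermann funnels from eggs extracted from roots with sodium hypochlorite. Ethanol stocks were diluted in water with Tween-20 (final ethanol ≤1%, Tween-20 ≤0.3% v/v), with water and solvent controls. Fifteen J2 per well, covered, dark, 28 °C. Motile/immotile scored microscopically. Control-corrected (Schneider-Orelli), six replicates, run twice. EC50 from log-logistic regression.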
# [2] = system: Meloidogyne incognita; test: Nematicidal activity against Meloidogyne incognita J2 (root-knot nematode) larvae immersed in compound solution for 48 hr assessed as reduction in larval motility; procedure, shortened: as §1
# [3] = system: Meloidogyne incognita; test: Nematicidal activity against Meloidogyne incognita J2 (root-knot nematode) larvae immersed in compound solution for 96 hr assessed as reduction in larval motility; procedure, shortened: as §1
# [4] = system: Meloidogyne javanica; test: Nematicidal activity against Meloidogyne javanica J2 (root-knot nematode) larvae immersed in compound solution for 48 hr assessed as reduction in larval motility
SMILES,EC50 [1] [µg/mL],EC50 [2] [µg/mL],EC50 [3] [µg/mL],EC50 [4] [uL/ml]
CC12CCC(CC1)C(C)(C)O2 [EUCALYPTOL],> 1840,> 1840,1600,–
CC(C)=C1CC[C@@H](C)CC1=O [PULEGONE],150,< 117,< 117,0.205
C=C(C)[C@@H]1CC=C(C)C(=O)C1 [L-CARVONE],115,< 120,< 120,–
C=C1CC/C=C(\C)CC[C@@H]2[C@@H]1CC2(C)C [BETA-CARYOPHYLLENE],> 1800,433,307,–
Cc1ccc(C(C)C)cc1O [CARVACROL],264,176,117,0.128
CC1=CCC(O)(C(C)C)CC1 (stereo unspecified) [TERPINEOL],392,290,168,–
C=CCc1ccc(O)c(OC)c1 [EUGENOL],256,192,< 133,–
Cc1ccc(C(C)C)cc1 [P-CYMENE],> 1720,> 1720,> 1720,–
CC(C)=CCC/C(C)=C/CO [GERANIOL],237,158,105,–
C=CC(C)(O)CCC=C(C)C (stereo unspecified) [LINALOOL],862,707,284,–
C=C(C)[C@H]1CC=C(C)CC1 [D-LIMONENE],> 1680,> 1680,> 1680,–
C/C=C/c1ccc(OC)cc1 [ANETHOLE],170,140,124,–
Cc1ccc(C(C)C)c(O)c1 [THYMOL],390,280,160,–
